SENP8 block-1 = SENP8 protease inhibitors, primary screen, biochemical, luminescence; purified SENP8, Z-RLRGG-aminoluciferin cleavage; inhibition, % at 10 µM; 330,000 tested, 1.2% active; AID 2540, 2010; in the data active = inhibition above about 50%
SENP1 inh = human SENP1 catalytic domain inhibitors, primary screen, biochemical, FRET, uHTS; inhibition, % at 10 µM; AID 624204, 2012; 360,000 tested, 0.21% active; recombinant SENP1 catalytic domain, CyPet-SUMO1-YPet FRET cleavage;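 active = inhibition at least 30% at 10 µM, raw YFP signal under a set limit, fluorescence ratio 0.5 to 1.5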
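Test system: hSENP1 catalytic domain, recombinant; Amount: 20 pM final SENP1 enzyme; Medium: Tris pH 8 buffer plus EDTA, NaCl, BME, BSA, NP40, catalase; Schedule: 50 min enzyme reaction, room temperature, light-protected; Technique: FRET fluorescence in CFP and YFP emission channels; Controls: no-enzyme wells low, DMSO-plus-enzyme wells high control.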
SENP7 inh = SENP7 protease inhibitors, primary screen, biochemical, luminescence, uHTS; Sentrin-specific protease 7 (Homo sapiens), Q9BQF6; recombinant SENP7, Z-RLRGG-aminoluciferin luminescence, 40 min; inhibition, % at 5 µM; 330,000 tested, 1.5% active; AID 434973, 2010;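 active = inhibition above about 50% at the single test dose, limit read from the data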
SENP8 block-2 = human SENP8 protease inhibitors, primary screen, biochemical, fluorescence, Nedd8 protein substrate, uHTS; Sentrin-specific protease 8 (Homo sapiens), Q96LD8; recombinant SENP8; inhibition, % at 20 µM; 360,000 tested, 0.64% active; AID 602440, 2012; in the data active = inhibition mostly above about 40%, no sharp cut-off; inactive = mostly below about 27%
SENP6 inh = SENP6 protease inhibitors, primary screen, biochemical, luminescence, uHTS | Sentrin-specific protease 6 (Homo sapiens), Q9GZR1 | Recombinant SENP6 catalytic domain, aminoluciferin luminescence | inhibition, % at 10 µM | 330,000 tested, 1.8% active | AID 2599, 2010;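 active = inhibition above about 50% at the single tested dose, limit read from the data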
Target sequence (Q9GZR1 628-1112 limits assumed): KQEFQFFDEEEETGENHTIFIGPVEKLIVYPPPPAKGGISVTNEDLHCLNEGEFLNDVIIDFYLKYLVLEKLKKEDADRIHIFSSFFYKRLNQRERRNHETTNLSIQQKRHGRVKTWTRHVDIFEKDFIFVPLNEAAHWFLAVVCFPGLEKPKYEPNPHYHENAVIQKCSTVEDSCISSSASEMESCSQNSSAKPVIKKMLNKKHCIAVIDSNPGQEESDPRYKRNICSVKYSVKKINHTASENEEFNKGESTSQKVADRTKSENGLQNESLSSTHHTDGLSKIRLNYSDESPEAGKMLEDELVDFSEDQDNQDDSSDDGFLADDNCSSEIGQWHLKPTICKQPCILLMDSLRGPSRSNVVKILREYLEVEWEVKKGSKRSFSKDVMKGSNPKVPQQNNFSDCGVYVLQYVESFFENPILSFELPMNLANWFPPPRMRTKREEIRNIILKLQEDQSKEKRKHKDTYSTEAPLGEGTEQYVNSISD
Platelet DG rel = inhibitors of platelet dense granule secretion, primary screen, cell-based, MLPCN, human platelets; human platelet-rich plasma, SFLLRN dense granule ATP release, luminescence; inhibition, %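 (compounds screened at 7.5 µM in platelet-rich plasma)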; 300,000 tested, 0.22% active;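 active = mean replicate score, as percent of positive control, at or above 50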
SENP8 confirm = SENP8 protease inhibitors, retest, confirmation, biochemical, luminescence, single concentration. 6,200 tested, 40% active. inhibition, % at 12.5 µM. shares compounds with SENP7 inh. Recombinant SENP8, Z-RLRGG-aminoluciferin luminescence, 60 min;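 active = mean inhibition across replicates above about 50%, limit read from the data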
SENP6 conf = SENP6 protease inhibitors, confirmation, biochemical, luminescence, single concentration; AID 488915, 2010; recombinant SENP6, Z-RLRGG-aminoluciferin luminescence; 6,200 tested, 58% active; inhibition, % at 12.5 µM; shares compounds with SENP7 inh
SENP7 conf = SENP7 protease inhibitors, retest, confirmation, biochemical, luminescence, single concentration | 6,200 tested, 69% active | recombinant SENP7, Z-RLRGG-aminoluciferin luminescence, 40 min | shares compounds with SENP7 inh | inhibition, % at 12.5 µM
Casp3 SENP sel = caspase-3 protease inhibitors, confirmation, selectivity assay for SENP inhibitor project, biochemical, single concentration; shares compounds with SENP7 inh; purified caspase-3, Z-DEVD-aminoluciferin luminescence, 60 min; inhibition, % at 12.5 µM; 6,200 tested, 60% active; AID 488918, 2010;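 active = mean inhibition above about 50%, limit read from the data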
SENP luc ctr = counter-screen for SENP inhibitors: luminescence interference. Pre-incubated SENP8/Z-RLRGG-aminoluciferin, luciferase luminescence interference. 6,200 tested, 39% active. inhibition, % at 12.5 µM. shares compounds with SENP7 inh. AID 488919;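 active = mean inhibition above about 50% when retested at one dose, limit read from the data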
Numbers stand for hits; n = inactive; x = no result given. Shown are actives, neighbours in structure and some others; about 2.6% of the full set was active somewhere.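 Rule for the calls, unless noted: active = mean inhibition above about 50% in the one-dose retest (limit read from the data); inactive = the rest.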

SMILES	SENP8 block-1	SENP1 inh	SENP7 inh	SENP8 block-2	SENP6 inh	Platelet DG rel	SENP8 confirm	SENP6 conf	SENP7 conf	Casp3 SENP sel	SENP luc ctr
C=CC(=O)Oc1ccc(N2Cc3ccccc3C2=O)cc1	n	n	n	n	n	n	x	x	x	x	x
CCc1c(C)sc(NC(=O)c2cccs2)c1C#N	n	n	n	n	n	n	x	x	x	x	x
Cc1cc2nc(-c3ccc(NC(=O)C(C)C)cc3)oc2cc1C	n	n	70	n	n	n	n	n	n	n	n
COC(=O)c1sc(NC(=O)c2cc3c(s2)CCCC3)nc1C	n	n	80	n	n	n	n	n	90	52	n
O=C(NCCC1CCCCN1S(=O)(=O)c1ccccc1)C(=O)NC1CC1 (stereo not given)	n	n	n	n	n	n	x	x	x	x	x
N#CC(=C1CCCC1)c1nc(-c2ccccc2O)cs1	63	n	90	n	86	n	n	n	n	53	55
COc1cc(C(=O)NC(=S)Nc2nccs2)cc(OC)c1OC	n	n	n	n	n	n	x	x	x	x	x
S=C(Nc1ccccc1)Nc1ccccn1	x	n	x	n	x	x	x	x	x	x	x
CCc1ccc(/C=N/NC(=O)c2ccccn2)cc1	79	n	83	n	83	n	87	87	98	94	86
Cn1c(COc2ccc(F)cc2)nc2ccccc21	n	n	61	n	62	n	60	58	83	76	64
O=C(Cn1cc(SCc2ccc(Cl)cc2)c2ccccc21)N1CCOCC1	n	n	n	n	67	n	n	65	82	n	n
O=C(O)c1ccccc1NS(=O)(=O)c1ccc(NN=Cc2ccccc2F)c([N+](=O)[O-])c1	n	n	n	n	n	x	x	x	x	x	x
COc1ccc(NC(=O)c2cc3ccccc3oc2=O)cc1	x	n	x	n	x	x	x	x	x	x	x
c1ccc(-c2nc(-c3nccc4ccccc34)oc2-c2ccccc2)cc1	64	n	85	n	86	n	n	n	61	76	65
CCOC(=O)C1(C(F)(F)F)N=C(C(F)(F)F)Nc2ccccc21 (stereo not given)	n	n	72	n	n	n	n	n	n	n	n
CCCc1nc2ccc(Cl)cn2c1Cc1ccccc1	x	n	x	n	x	x	x	x	x	x	x
O=C(OCc1csc(-c2ccccc2)n1)c1cccs1	92	n	96	n	95	n	97	97	101	91	90
CCc1nc2ccc(C(=O)N(C)CCCN(C)C)cn2c1N(C)CCCc1ccccc1	x	n	x	n	x	x	x	x	x	x	x
Cc1cc(N)n(-c2nc3ccccc3s2)n1	86	n	93	n	87	n	92	93	100	93	n

High-throughput results: PubChem, several laboratories
